Test results: ChEMBL document CHEMBL3421570, “Combinatorial Libraries As a Tool for the Discovery of Novel, Broad-Spectrum Antibacterial Agents Targeting the ESKAPE Pathogens” (J Med Chem, 2015)
≈ marks a conversion by molar mass, not a printed value. Calls of active or inactive are those of the source. No cut-off for these calls is given here.

Tests used:
[1] = tested on: Staphylococcus aureus; test: Induction of bacterial cell lysis in methicillin-resistant Staphylococcus aureus assessed as cell recovery at 2% by time kill assay; type: functional
[2] = tested on: Staphylococcus aureus; test: Bactericidal activity against methicillin-resistant Staphylococcus aureus assessed as cell survival recovery at 2% measured after drug wash out after 120 mins by time kill assay; type: functional
Method in brief: (§1)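 MRSA from stationary phase was regrown 3 h in TSB and seeded at OD600 0.5. […] After 120 min, cells were centrifuged and washed, serially diluted and plated for CFU. Percent recovery is relative to no-drug controls.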

[3] = Selectivity index, ratio of IC50 for human A549 cells to MIC for Pseudomonas aeruginosa
[4] = tested on: Klebsiella pneumoniae; test: Bactericidal activity against Klebsiella pneumoniae after 24 hrs; type: functional
[5] = tested on: Staphylococcus aureus; test: Effect on bacterial density of methicillin-resistant Staphylococcus aureus at MIC measured over 2 hrs period by time kill assay; type: functional, organism-based
[6] = tested on: Staphylococcus aureus; test: Antimicrobial activity against Staphylococcus aureus assessed as inhibition of microbial growth after 24 hrs; type: functional
Method in brief: (§2)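 Broth microdilution against multidrug-resistant clinical ESKAPE isolates. Overnight cultures (TSB for Gram-positives, LB for Gram-negatives) diluted 1:1000 in fresh medium, compound in DMF (≤2.0% DMF) added at decreasing concentrations, 37°C.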

[7] = Selectivity index, ratio of IC50 for human A549 cells to MIC for Acinetobacter baumannii
[8] = tested on: Pseudomonas aeruginosa; test: Antibiofilm activity against Pseudomonas aeruginosa incubated for 24 hrs followed by biofilm resuspension in PBS and measured after 24 hrs; type: functional
Method in brief: (§3)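 Biofilms grown 24 h in 96-well plates from overnight cultures standardized to OD600 0.5 in fresh medium (human serum only for S. aureus; TSB for Gram-positives, LB for Gram-negatives). Medium then replaced with fresh medium containing a concentration range above and below MIC, 37°C overnight. After 24 h biofilm resuspended in PBS, serially diluted, plated in duplicate, CFU counted after 24 h at 37°C. Activity relative to untreated; three technical replicates; MBEC50 reported.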

[9] = tested on: Pseudomonas aeruginosa; test: Induction of spontaneous mutation in Pseudomonas aeruginosa at 2 to 10 MIC; type: functional, organism-based; details: 2 to 10 x MIC
[10] = tested on: Staphylococcus aureus; test: Induction of spontaneous mutation in Staphylococcus aureus at 2 to 10 MIC; type: functional, organism-based
[11] = tested on: Enterococcus faecium; test: Bactericidal activity against Enterococcus faecium after 24 hrs; type: functional
[12] = tested on: Staphylococcus aureus; test: Bactericidal activity against methicillin-resistant Staphylococcus aureus at MIC measured after drug wash out after 120 mins by time kill assay; type: functional; method in brief: as §1
[13] = tested on: Enterococcus faecium; test: Antibiofilm activity against Enterococcus faecium incubated for 24 hrs followed by biofilm resuspension in PBS and measured after 24 hrs; type: functional; method in brief: as §3
[14] = Selectivity index, ratio of IC50 for human A549 cells to MIC for Enterobacter cloacae
[15] = tested on: Enterobacter cloacae; test: Antimicrobial activity against Enterobacter cloacae assessed as inhibition of microbial growth at 45 uM after 24 hrs; type: functional, organism-based
Method in brief: (§4)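 Broth microdilution single-concentration read: overnight cultures diluted 1:1000, compound in DMF (≤2.0%) added, 37°C for 24 h, growth inhibition scored visually by lack of turbidity; triplicate. Gram-positives grown in TSB, Gram-negatives in LB.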

[16] = tested on: Staphylococcus aureus; test: Antimicrobial activity against Staphylococcus aureus USA300 strain FPR3757 infected in mouse model of lethal peritonitis assessed as mouse survival at 2 uM, im dosed 1 hr post infection and measured after 5 days post infection; type: functional, organism-based
Method in brief: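 Mice, six per group, infected i.p. with 1 × 10^8 CFU ml−1 S. aureus USA300 FPR3757 in PBS with 5% mucin. Compound given i.m. at 2 μM 1 h later; vehicle 45% w/v (2-hydroxypropyl)-β-cyclodextrin in water i.v.; vancomycin i.v. as control. Monitored twice daily for 5 days, pre-moribund animals euthanized. Survival compared by log-rank test.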

[17] = tested on: Enterobacter cloacae; test: Antimicrobial activity against Enterobacter cloacae isolate 1446 assessed as inhibition of microbial growth in presence of 100 uM efflux pump inhibitor reserpine after 24 hrs; type: functional, organism-based
[18] = tested on: Enterococcus faecium; test: Antimicrobial activity against Enterococcus faecium assessed as inhibition of microbial growth at 45 uM after 24 hrs; type: functional, organism-based; method in brief: as §4
[19] = tested on: Enterobacter cloacae; test: Antimicrobial activity against Enterobacter cloacae assessed as inhibition of microbial growth after 24 hrs; type: functional; method in brief: as §2
[20] = tested on: Acinetobacter baumannii; test: Bactericidal activity against Acinetobacter baumannii after 24 hrs; type: functional
[21] = tested on: Acinetobacter baumannii; test: Ratio of MIC for Acinetobacter baumannii measured after 8 cycle passage to MIC for wild type Acinetobacter baumannii; type: functional
[22] = tested on: Staphylococcus aureus; test: Antibiofilm activity against Staphylococcus aureus incubated for 24 hrs followed by biofilm resuspension in PBS and measured after 24 hrs; type: functional; method in brief: as §3
[23] = Selectivity index, ratio of IC50 for human A549 cells to MIC for Klebsiella pneumoniae
[24] = tested on: Klebsiella pneumoniae; test: Antimicrobial activity against Klebsiella pneumoniae assessed as inhibition of microbial growth at 45 uM after 24 hrs; type: functional, organism-based; method in brief: as §4
[25] = tested on: Pseudomonas aeruginosa; test: Antimicrobial activity against Pseudomonas aeruginosa assessed as inhibition of microbial growth at 45 uM after 24 hrs; type: functional, organism-based; method in brief: as §4
[26] = Selectivity index, ratio of IC50 for human A549 cells to MIC for Enterococcus faecium
[27] = tested on: Enterobacter cloacae; test: Ratio of MIC for Enterobacter cloacae measured after 8 cycle passage to MIC for wild type Enterobacter cloacae; type: functional
[28] = tested on: Acinetobacter baumannii; test: Antimicrobial activity against Acinetobacter baumannii assessed as inhibition of microbial growth after 24 hrs; type: functional; method in brief: as §2
[29] = tested on: Staphylococcus aureus; test: Bactericidal activity against methicillin-resistant Staphylococcus aureus assessed as cell survival recovery at MIC measured after drug wash out after 120 mins by time kill assay; type: functional; method in brief: as §1
[30] = tested on: A549; test: Cytotoxicity against human A549 cells after 48 hrs by MTT assay; type: cell-based; details: A549, 48 h
Method in brief: (§5)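 A549 cells grown in F-12K with L-glutamine, 10% FBS, 1% penicillin-streptomycin, seeded at 1.0 × 10^5 ml−1, allowed to adhere 24 h (37°C, 5% CO2), then exposed to compound in 45% w/v (2-hydroxypropyl)-β-cyclodextrin vehicle for 48 h. MTT 4 h, formazan solubilized in DMSO, absorbance 540 nm. Percent recovery versus vehicle-only; IC50 derived; at least three independent experiments.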

[31] = tested on: Enterobacter cloacae; test: Antibiofilm activity against Enterobacter cloacae incubated for 24 hrs followed by biofilm resuspension in PBS and measured after 24 hrs; type: functional; method in brief: as §3
[32] = Cytotoxicity against human A549 cells assessed as cell viability recovery up to 225 uM after 48 hrs by MTT assay; type: cell-based; details: read-out: Activity; method in brief: as §5
[33] = tested on: Acinetobacter baumannii; test: Antibiofilm activity against Acinetobacter baumannii incubated for 24 hrs followed by biofilm resuspension in PBS and measured after 24 hrs; type: functional; method in brief: as §3
[34] = tested on: Acinetobacter baumannii; test: Antimicrobial activity against Acinetobacter baumannii assessed as inhibition of microbial growth at 45 uM after 24 hrs; type: functional, organism-based; method in brief: as §4
[35] = tested on: Acinetobacter baumannii; test: Induction of spontaneous mutation in Acinetobacter baumannii at 2 to 10 MIC; type: functional, organism-based
[36] = tested on: Staphylococcus aureus; test: Antimicrobial activity against Staphylococcus aureus assessed as inhibition of microbial growth at 45 uM after 24 hrs; type: functional, organism-based; method in brief: as §4
[37] = tested on: Pseudomonas aeruginosa; test: Bactericidal activity against Pseudomonas aeruginosa after 24 hrs; type: functional
[38] = tested on: Klebsiella pneumoniae; test: Antimicrobial activity against Klebsiella pneumoniae assessed as inhibition of microbial growth after 24 hrs; type: functional; method in brief: as §2
[39] = tested on: Enterococcus faecium; test: Antimicrobial activity against Enterococcus faecium assessed as inhibition of microbial growth after 24 hrs; type: functional; method in brief: as §2
[40] = tested on: Enterobacter cloacae; test: Bactericidal activity against Enterobacter cloacae after 24 hrs; type: functional
[41] = tested on: Staphylococcus aureus; test: Ratio of MIC for Staphylococcus aureus measured after 8 cycle passage to MIC for wild type Staphylococcus aureus; type: functional
[42] = tested on: Enterobacter cloacae; test: Induction of spontaneous mutation in Enterobacter cloacae at 2 to 10 MIC; type: functional, organism-based
[43] = tested on: Pseudomonas aeruginosa; test: Antimicrobial activity against Pseudomonas aeruginosa assessed as inhibition of microbial growth after 24 hrs; type: functional; method in brief: as §2
[44] = Selectivity index, ratio of IC50 for human A549 cells to MIC for Staphylococcus aureus
[45] = tested on: Klebsiella pneumoniae; test: Antibiofilm activity against Klebsiella pneumoniae incubated for 24 hrs followed by biofilm resuspension in PBS and measured after 24 hrs; type: functional; method in brief: as §3
[46] = tested on: Enterococcus faecium; test: Induction of spontaneous mutation in Enterococcus faecium at 2 to 10 MIC; type: functional, organism-based
[47] = tested on: Staphylococcus aureus; test: Bactericidal activity against Staphylococcus aureus after 24 hrs; type: functional
[48] = Cytotoxicity against human A549 cells assessed as cell viability recovery at 45 uM after 48 hrs by MTT assay; type: cell-based; details: read-out: Activity; method in brief: as §5
[49] = tested on: Klebsiella pneumoniae; test: Ratio of MIC for Klebsiella pneumoniae measured after 8 cycle passage to MIC for wild type Klebsiella pneumoniae; type: functional
[50] = Induction of hemolysis in human RBC at 10 uM incubated for 15 mins; type: cell-based, Erythrocyte; details: red blood cells, read-out: Activity
Method in brief: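 Human RBCs from whole blood, resuspended 20% v/v in HA buffer (NaCl, CaCl2), compound 10 μM, 15 min at 37°C. Centrifuged 5,500 g for 1 min, supernatant OD543 read. Percent hemolysis against DMF vehicle (0%) and 1.0% Triton X-100 (100%); triplicate.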

[51] = tested on: Klebsiella pneumoniae; test: Induction of spontaneous mutation in Klebsiella pneumoniae at 2 to 10 MIC; type: functional, organism-based
[52] = tested on: Staphylococcus aureus; test: Bactericidal activity against methicillin-resistant Staphylococcus aureus assessed as cell survival recovery at 0.001% measured after drug wash out after 120 mins by time kill assay; type: functional; method in brief: as §1

CCCCCCCCCCCCOS(=O)(=O)[O-].[Na+] [SODIUM LAURYL SULFATE]
Activity [1]: 52% | Survival [2]: 0%

CCCCCCCN1C(=N)N(CCCC[C@H]2CNC(=N)N2CCc2cccc(C(F)(F)F)c2)C[C@@H]1CC1CCCCC1
Selectivity Index [3]: 43 | MBC90 [4]: 2.2 µM (≈ 1.3 µg/mL) | Activity [5]: inactive | MIC [6]: 1.5 µM | Selectivity Index [7]: 43 | MBEC50 [8]: 46 µM | Activity [9]: inactive | Activity [10]: inactive | MBC90 [11]: 3.3 µM (≈ 1.95 µg/mL) | fold change (FC) [12]: 2.5 | MBEC50 [13]: 26 µM | Selectivity Index [14]: 43 | growth inhibition (GI) [15]: Active | Activity [16]: Active | growth inhibition (GI) [17]: Active | growth inhibition (GI) [18]: Active | MIC [19]: 1.5 µM | MBC90 [20]: 3.2 µM (≈ 1.89 µg/mL) | Ratio [21]: <=8 | MBEC50 [22]: 4.4 µM | Selectivity Index [23]: 43 | growth inhibition (GI) [24]: Active | growth inhibition (GI) [25]: Active | Selectivity Index [26]: 43 | Ratio [27]: <=8 | MIC [28]: 1.5 µM | Survival [29]: 0.2% | IC50 [30]: 66 µM | MBEC50 [31]: 15 µM | viability at 48 h [32]: ≥ 33% | MBEC50 [33]: 13 µM | growth inhibition (GI) [34]: Active | Activity [35]: inactive | growth inhibition (GI) [36]: Active | MBC90 [37]: 14 µM (≈ 8.27 µg/mL) | MIC [38]: 1.5 µM | MIC [39]: 1.5 µM | MBC90 [40]: 6.4 µM (≈ 3.78 µg/mL) | Ratio [41]: 4 | Activity [42]: inactive | MIC [43]: 1.5 µM | Selectivity Index [44]: 43 | MBEC50 [45]: 4.8 µM | Activity [46]: inactive | MBC90 [47]: 3.3 µM (≈ 1.95 µg/mL) | viability at 48 h, 45 µM [48]: > 60% | Ratio [49]: <=8 | hemolysis at 0.25 h, 10 µM [50]: 0.34% | Activity [51]: inactive

CC(C)(C)CC(C)(C)c1ccc(OCCOCC[N+](C)(C)Cc2ccccc2)cc1.[Cl-] [BENZETHONIUM CHLORIDE]
Survival [52]: 0%
